A selection: hits, their analogues and other compounds. The true share with any hit is near 3.1%.
CHO parental Ca: ATP-evoked calcium signal inhibitors, parental CHO, primary screen, counter-screen for OX1R antagonist project, cell-based, fluorescence, Fluo-8 calcium dye; parental CHO-K1, ATP-induced calcium, Fluo-8 fluorescence; 0.63% of 330,000 active; AID 463079, 2010; inhibition, % at 5.6 µM;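 active = inhibition above that plate's mean sample inhibition plus 3 SD, cut at about 26% in these data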;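 also: 0% = ATP-challenged DMSO wells and 100% = DMSO wells without ATP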
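Material: Parental CHO cells | Reagent: ATP | Compound dosing: Single nominal dose of 5.6 µM per compound | Detection: Intracellular calcium via Fluo-8 no-wash fluorescent dye | Read-out: % inhibition of ATP-induced calcium mobilization | Benchmarks: Low control ATP plus DMSO, high control DMSO only | Replicates: Singlicate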
GPR7 antagonist: GPR7 receptor antagonists, primary screen, cell-based, fluorescence, single concentration; Neuropeptides B/W receptor type 1 (Homo sapiens), P48145; GPR7-expressing cells, fluorescence antagonist assay; inhibition, % at 4.4 µM; 1.1% of 290,000 active; AID 1861, 2009; in the data active = inhibition above about 16%, passing the limit was not always enough;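 also: cells stimulated with the agonist NPW; 0% = agonist with vehicle and 100% = vehicle without agonist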
Target sequence (P48145 whole entry, looked up): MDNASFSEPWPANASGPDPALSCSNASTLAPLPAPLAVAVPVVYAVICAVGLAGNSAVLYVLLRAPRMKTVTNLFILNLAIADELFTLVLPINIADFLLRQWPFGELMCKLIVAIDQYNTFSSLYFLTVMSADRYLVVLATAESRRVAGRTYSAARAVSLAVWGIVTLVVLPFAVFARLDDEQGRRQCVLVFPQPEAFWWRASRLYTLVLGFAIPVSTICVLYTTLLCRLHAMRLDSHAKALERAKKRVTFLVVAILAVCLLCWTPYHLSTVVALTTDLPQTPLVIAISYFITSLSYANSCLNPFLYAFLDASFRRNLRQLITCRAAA
OX1R antag-1: OX1R (HCRTR1) antagonists, primary screen, fluorescence, CHO/OX1R cells, Fluo-8 calcium, orexin A; Orexin/Hypocretin receptor type 1 (Homo sapiens), O43613; Fluo-8 calcium fluorescence; inhibition, % at 5 µM; 0.43% of 330,000 active;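 active = inhibition above its plate's threshold, mean inhibition of all tested compounds on the plate plus 3 SD, cut at about 37% in these data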;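 also: 0% = orexin A challenge wells and 100% = SB-334867-A antagonist wells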
GalR3 antag: GalR3 antagonists in HEK293 cells, primary screen, cell-based, fluorescence readout; HEK293 GalR3-CNG cAMP membrane potential fluorescence; galR3 body fused to GalR1 C-terminus; inhibition, % at 3 µM; 0.44% of 360,000 active;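 active = inhibition above the screen-wide average plus 3 SD, cut at about 13% in these data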;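 also: forskolin and galanin both at EC90 stimulate the cells; cAMP rise reported by CNG channel membrane potential dye signal; 0% = forskolin plus galanin with DMSO and 100% = forskolin alone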
Target sequence (O60755 1-299 limits assumed): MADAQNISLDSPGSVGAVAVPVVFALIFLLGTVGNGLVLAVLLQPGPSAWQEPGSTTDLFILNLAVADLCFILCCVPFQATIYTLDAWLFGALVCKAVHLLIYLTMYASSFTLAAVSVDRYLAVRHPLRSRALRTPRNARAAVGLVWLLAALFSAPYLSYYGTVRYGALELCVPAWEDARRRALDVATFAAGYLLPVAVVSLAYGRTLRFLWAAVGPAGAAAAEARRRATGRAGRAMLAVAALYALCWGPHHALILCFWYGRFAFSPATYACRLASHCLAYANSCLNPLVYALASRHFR
OX1R antag-2: antagonists of human orexin 1 receptor (OX1R); Orexin/Hypocretin receptor type 1 (Homo sapiens), O43613; OX1R-expressing cells, FRET antagonist read-out; inhibition, % at 6.6 µM; 1.8% of 330,000 active; AID 485270, 2010; in the data active = inhibition mostly above about 38%, no sharp cut-off; inactive = mostly below about 40%;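 also: 0% = agonist challenge alone and 100% = reference antagonist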
GalR3 conf: GalR3 antagonist hit confirmation, cell-based, fluorescence, triplicate | shares compounds with GalR3 antag | 59% of 1,600 active | HEK293 GalR3 CNG cAMP biosensor, membrane potential fluorescence; galR3 fused to GalR1 carboxy tail; challenged with forskolin and galanin at EC90 | AID 652245, 2013 | inhibition, % at 3 µM;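 active = inhibition above the primary screen's cutoff, the mean inhibition of all screened compounds plus 3 SD, cut at about 13% in these data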;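 also: 0% = forskolin plus galanin and 100% = forskolin alone with DMSO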
CNG parental: nonspecific cAMP agonists in parental HEK-CNG cells, counter-screen for GalR3 antagonist project, cell-based, fluorescence, high throughput | shares compounds with GalR3 antag | HEK293-CNG parental cells, cAMP membrane potential fluorescence; normalised: DMSO wells 0%, forskolin wells 100% | activation, % at 3 µM | 10% of 1,600 active; in the data active = activation above about 1.3%
* = called active by the depositor; / = not tested or not shown.

SMILES | CHO parental Ca | GPR7 antagonist | OX1R antag-1 | GalR3 antag | OX1R antag-2 | GalR3 conf | CNG parental
COc1ccc(NC(=O)C2Cc3c(-c4cccc(C(C)=O)c4)ccnc3O2)cc1OC (stereo unspecified) | / | / | / | 61* | / | 104* | 0
FC(F)(F)c1nc2nc(Cl)c(Cl)nc2[nH]1 | / | / | / | -3 | / | / | /
CCOc1ccccc1C1NC(=O)c2ccccc2N1 (stereo unspecified) | / | / | / | 13* | / | 13* | 1.4*
CS(=O)(=O)c1ccc(Cl)c(C(=O)OCC(=O)NC2CCCCCCC2)c1 | -12 | / | -26 | -5 | 19 | / | /
C=CCNC(=O)CN(Cc1ccccc1)S(=O)(=O)c1ccccc1 | -21 | -19 | -20 | -6 | 12 | / | /
O=C1N=c2ccccc2=C1c1sc(=S)n(-c2ccc(O)cc2)c1O | 31 | -6 | -11 | 13* | 9 | 7 | -2
CC(OC(=O)Cn1cc(C(F)(F)F)ccc1=O)C(=O)N(C)c1ccccc1 (stereo unspecified) | -6 | / | -22 | -7 | 10 | / | /
O=C(COc1ccccc1)N[C@@H]1c2ccccc2CC[C@H]1OCc1ccccc1 | -16 | / | 9 | -6 | 12 | / | /
CC(C)CN(C1CCS(=O)(=O)C1)S(=O)(=O)c1ccc(C(C)C)cc1 (stereo unspecified) | -10 | / | -31 | -3 | 19 | / | /
CCCN1CCCCC(NC(=O)OC(C)(C)C)C1=O (stereo unspecified) | / | / | / | 1 | / | / | /
Cc1nnsc1C(=O)NC1CCCc2c1cnn2-c1cc(F)cc(F)c1 (stereo unspecified) | -6 | 6 | -5 | -3 | 8 | / | /
CCCCN(C)CCCNC(=O)C1CCC(CNS(=O)(=O)c2c(C)cc(C)cc2C)CC1 (stereo unspecified) | -10 | -1 | -16 | -13 | 4 | / | /
O=C(NNC(=O)c1ccccc1O)c1ccc(Cl)c(S(=O)(=O)N2CCc3ccccc32)c1 | 57* | / | 40* | 29* | 62* | 60* | -2
Cc1[nH]c2ccc(C(=O)NCCCN3CCN(C)CC3)cc2c1C | -7 | -5 | -10 | 15* | 8 | -4 | 0
CCOc1cc(C(C(=O)NCC2CCCO2)N(C(=O)Cn2nnc3ccccc32)c2ccccc2C(C)=O)ccc1O (stereo unspecified) | -11 | -14 | -27 | 15* | 2 | 14* | 0
Nc1ncnc2c1ncn2[C@@H]1O[C@H](CO)C[C@H]1O | -2 | / | -4 | 16* | 12 | 30* | 0
CC(=O)OCC1OC(n2c(S)c(C#N)c(-c3ccccc3)c(C#N)c2=O)C(OC(C)=O)C(OC(C)=O)C1OC(C)=O (stereo unspecified) | / | / | / | 57* | / | 87* | 1
O=C(NCCCNC(=O)c1ccco1)c1cccc(F)c1 | -1 | -10 | -3 | -7 | 16 | / | /
O=C(CSC1=NCCS1)NC(c1ccccc1)c1ccccc1 | -22 | 0 | -9 | -5 | 19 | / | /
O=C(Nc1ccc(Oc2cccnc2)nc1)c1ccc(C(F)(F)F)cc1 | -4 | 20* | -4 | 77* | 4 | 61* | 0
CSc1ccccc1OCc1cc(C(=O)N2CCC(c3ccncc3)CC2)no1 | 26 | 12 | 13 | 75* | 54 | 94* | 0
COc1ccc(NC(=O)CN(C)CC(=O)Nc2ccc3c(c2)CCC3)cc1 | -27 | -9 | -22 | 0 | 35 | / | /
CCNc1nc(CN2CCCCC2)nc2scc(-c3ccccc3)c12 | -15 | 1 | -20 | 19* | 12 | 22* | 5.7*
COc1ccc(-c2cc(N)n(S(=O)(=O)c3c(F)c(F)c(F)c(F)c3F)n2)cc1OC | 45* | 9 | 24 | 54* | 19 | 60* | 1
COC(=O)c1ccc(NC(=O)C(=O)c2cccn2C)cc1 | -11 | -10 | -28 | / | 20 | 0 | 0
SMILES | CHO parental Ca | GPR7 antagonist | OX1R antag-1 | GalR3 antag | OX1R antag-2 | GalR3 conf | CNG parental
O=C(Cn1[nH]c(=O)c2ccccc2c1=O)N1CCN(S(=O)(=O)c2ccc(Cl)cc2)CC1 | -18 | / | -30 | -3 | 5 | / | /
COc1ccc(S(=O)(=O)N2CCCc3nc(-c4ccc(F)cc4)ccc32)cc1 | / | / | / | -4 | / | / | /
COC(=O)c1cccc(NC(=O)NC(=O)c2ccccc2Cl)c1 | -19 | 4 | -46 | -5 | 6 | / | /
O=P(CCO)(c1ccccc1)c1ccccc1 | -10 | -4 | -27 | -1 | 17 | / | /
COc1ccccc1NC(=O)CSc1nnnn1-c1ccccc1F | -9 | 1 | -14 | -10 | 11 | / | /
CC(C)NC(=O)N1CCCN(c2nc3ccc(Cl)cc3s2)CC1 | -5 | -9 | -21 | 20* | -1 | 7 | 0
CC(C)Cc1ccc(CN2CCCC(NC(=O)c3ccnn3C)C2)cc1 (stereo unspecified) | -7 | -1 | -18 | 32* | 2 | 0 | 0
c1ccc(CNc2ncnc3ccccc23)cc1 | 6 | -2 | 19 | 93* | 19 | 86* | 0
COc1cc(NC(=O)COC(=O)C2CC(O)CN2S(=O)(=O)c2ccc(Cl)cc2)c(C)cc1[N+](=O)[O-] (stereo unspecified) | / | / | / | 24* | / | 47* | 0
CC(NC(=O)c1cc(COc2ccc3ncccc3c2)on1)c1ccc(F)cc1 (stereo unspecified) | 51* | 10 | 43* | 29* | 56 | 86* | 1
COCCNC(=S)N(C)C1(c2ccccc2Cl)CCCCC1=O (stereo unspecified) | -24 | 7 | -14 | -6 | 4 | / | /
COc1ccc(-c2nc(C#N)c(NC(C)c3ccccc3)o2)cc1OC (stereo unspecified) | -20 | -3 | -22 | 20* | 22 | 39* | 0
CC(=O)c1ccc(NC(=O)Nc2ccc(Br)cc2C)cc1 | -16 | -15 | -15 | 13* | 35 | -3 | 0
CCC1CCC(N2CCN(c3cccc(OC)c3)CC2)CC1 (stereo unspecified) | / | -13 | / | -3 | / | / | /
Cc1ccc(S(=O)(=O)NN2C(=O)c3ccccc3NC2c2ccccn2)cc1 (stereo unspecified) | -24 | 4 | -31 | 14* | 29 | -1 | 0
CCNc1nc2c(c(=O)n(C)c(=O)n2C)n1Cc1ccc(Cl)cc1 | 36* | 5 | -12 | 22* | 16 | 71* | 0
CCOc1ccc(Br)cc1CC(=O)O | -24 | 18 | -15 | 1 | 17 | / | /
